High-throughput results from PubChem BioAssay.
MDM2 E3 inh = inhibitors of human Mdm2 E3 ubiquitin ligase | signal enhancement, % at 5 µM | cell-based MDM2 ubiquitination luciferase reporter, 2 h; 0 = plate control, 100 = twice control, blank-subtracted | 210,000 tested, 0.11% active;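 active means signal enhancement of 30% or more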;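 further: luminescence tracks abundance of the self-degrading MDM2-luciferase fusion protein; higher signal means inhibition of MDM2 E3 ligase activity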
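Test system: stable mammalian line carrying autodegrading MDM2–luciferase fusion reporter; quantity: 2000 cells in each well; times: 4 h cell settling then 2 h compound exposure, 37 °C; detection: luminescence with SteadyLite reagent, 15 min at room temperature; evaluation: percent signal gain over controls, blank-subtracted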
Autophagy HCS = autophagy modulation, high-content screen; MEF GFP-LC3 puncta imaging; test concentration mostly 10 µM; calls only at 10 µM (by protocol); 190,000 tested, 0.98% active;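 active means percentage of spot-positive cells more than 3 SD above its plate mean, without a fluorescence outlier flag or 80% toxicity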;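 further: spot-positive cell cutoff set from DMSO-treated cells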
TNF necrop inh = blocks TNF-alpha induced death of Jurkat FADD-/- cells | Jurkat FADD-/- TNF necroptosis rescue, ATP luminescence, 24 h; 0 = TNF only, 100 = no-TNF cells | 220,000 tested, 0.068% active | activation (protection from cell death), % at 10 µM;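 active means activation, meaning protection from cell death, of at least 50% relative to plate controls; inactive means activation below 50%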;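 further: necroptosis triggered by 40 ng/mL TNF-alpha added together with compound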
Hck-Nef inh = human Hck-Nef kinase inhibition; AID 463187; P08631; inhibition, % at 20 µM; 220,000 tested, 0.68% active; Recombinant Hck-YEEI plus Nef, Z-Lyte FRET kinase assay;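 active means Hck-Nef kinase inhibition above about 50%, limit read from the data; inactive means inhibition below that limit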;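 further: 0% = DMSO with Hck plus Nef and 100% = Hck alone without Nef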
Target sequence (P08631 whole entry, looked up): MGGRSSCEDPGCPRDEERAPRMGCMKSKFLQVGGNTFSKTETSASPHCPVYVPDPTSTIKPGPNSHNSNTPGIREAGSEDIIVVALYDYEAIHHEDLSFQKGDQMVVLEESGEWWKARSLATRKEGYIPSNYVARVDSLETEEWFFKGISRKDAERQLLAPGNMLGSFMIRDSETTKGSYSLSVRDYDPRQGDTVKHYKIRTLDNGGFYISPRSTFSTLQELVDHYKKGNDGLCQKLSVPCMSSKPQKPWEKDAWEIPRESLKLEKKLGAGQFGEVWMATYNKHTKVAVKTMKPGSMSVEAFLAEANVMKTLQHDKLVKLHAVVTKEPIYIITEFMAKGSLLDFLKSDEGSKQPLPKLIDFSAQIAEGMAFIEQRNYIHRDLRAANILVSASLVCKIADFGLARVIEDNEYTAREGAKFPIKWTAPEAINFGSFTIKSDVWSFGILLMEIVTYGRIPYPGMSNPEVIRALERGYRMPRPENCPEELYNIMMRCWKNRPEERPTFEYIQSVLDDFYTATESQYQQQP
L929 necroptosis = blocks zVAD induced death of L929 cells. L929 zVAD necroptosis rescue, ATP luminescence, 24 h; with zVAD 60 µM. viability rescue, % at 10 µM. 220,000 tested, 0.38% active;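 active means activation, scaled between plate controls, above about 75%, limit read from the data; inactive means activation under that limit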;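 further: 0% = zVAD with DMSO and 100% = DMSO alone without zVAD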
Dynein transport = blocks dynein driven cargo transport along microtubules; 3617.4 mouse cells, GR-EGFP nuclear translocation imaging; test concentration mostly 20 µM; stimulated with dexamethasone, 1 µM; active compounds read low; z-score, hits read low; 220,000 tested, 0.47% active;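 active means plate z-score of nuclear minus cytoplasmic receptor signal below a set negative limit, without overly bright fluorescence or cell loss, cut at about -3.5 in these data, passing the limit was not always enough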;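 further: z-score of nuclear minus cytoplasmic ring GR-EGFP intensity difference per well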
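medium = tetracycline-free induction medium containing charcoal-stripped FBS | also added = 1.0 µM final dexamethasone stimulus | schedule = 48 h induction, 1 h compound, 30 min dex at 37 °C | technique = fixed, Hoechst-stained cells imaged at 10x for EGFP | measure = GR-EGFP nuclear translocation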
Hck-Nef confirm = confirmation of Hck-Nef kinase inhibitors | calls only at 10 µM | shares compounds with Hck-Nef inh | Recombinant Hck-YEEI:Nef, Z-Lyte FRET kinase assay | AID 463188 | 1,300 tested, 28% active;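 active means average inhibition of at least 50%, with Z-scores no higher than 3 in both the phospho-tyrosine peptide and fluorescence counterscreens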
* = called active by the depositor; i = inactive; nt = no result given; + = active, no number. Hits are enriched below; roughly 2.4% of the tested compounds scored in any of these assays.

SMILES	MDM2 E3 inh	Autophagy HCS	TNF necrop inh	Hck-Nef inh	L929 necroptosis	Dynein transport	Hck-Nef confirm
O=C1NC(=S)S/C1=C\C=C\c1ccc([N+](=O)[O-])o1	nt	nt	-12	56*	43	-1.9	+
Cc1cccc2cc(C#N)c(N3CCN(C)CC3)nc12	-9	i	4	4	2	-0.18	nt
O=S(=O)(c1ccc2oc3ccc(S(=O)(=O)N4CCCCC4)cc3c2c1)N1CCCCC1	18	i	1	-2	0	0.81	nt
O=C(Nc1ccc(-c2nnn(CC(=O)N3CCN(C(=O)c4ccco4)CC3)n2)cc1)c1ccccc1F	-7	i	4	20	74	1.3	nt
Cc1ccc(-n2c(O)c(C=Nc3ccccc3-c3n[nH]c(=S)[nH]c3=O)c3ccccc3c2=O)c(C)c1	1	i	-3	73*	11	-0.82	+
NC(=S)N/N=C/c1coc2c(ccc3ccccc32)c1=O	-45	i	-3	61*	0	0.15	+
CCCS/C(N)=N/N=C/c1cc(C)ccc1O	nt	i	-20	55*	1	0.37	+
CCn1c(SCC(=O)N2CCOCC2)nc2sc3c(c2c1=O)CCCC3	-10	i	-1	-1	-1	3.7	nt
CCCCN(C)CCOc1ccccc1OCC	-5	i	2	60*	0	-0.54	i
Cc1occc1C(=O)N/N=C/C1=C(N2CCOCC2)C(=C\c2ccc(Cl)cc2Cl)/CC1	-9	+	1	0	1	6.7	nt
COc1ccc(Nc2n[nH]c(N)c2C(N)=O)cc1	-15	i	0	65*	13	-1	i
CCCCCCc1cc2cc(S(=O)(=O)c3ccc(C)cc3)c(=O)oc2cc1O	nt	i	2	80*	nt	0.0028	nt
Cc1cc(NC(=O)CCCn2nc([N+](=O)[O-])c(Cl)c2C)no1	6	+	0	-1	-1	-0.66	nt
CSc1sc(C(=O)NCC2CC2)cc1S(=O)(=O)C(C)C	-9	nt	1	23	0	-1.1	nt
O=C1CSC(=S)N1/N=C/c1ccc(O)c(O)c1O	-9	nt	-6	79*	0	0.39	+
Cc1cc(CNC(=O)COc2ccccc2F)c2ccccc2n1	-10	i	-1	1	1	-0.7	nt
COc1cc2c3nnc(-c4ccc(F)cc4)c-3cn(Cc3ccc(F)cc3)c2cc1OC	-14	+	-14	-1	6	-1.2	nt
CC1(C)OC(=O)C(=Cc2ccc(-c3ccc(Cl)c(C(=O)O)c3)o2)C(=O)O1	-3	i	1	77*	1	0.58	i
COc1ccccc1NC(=O)Cn1c(O)c(N=NC(=O)c2ccccc2O)c2ccccc21	-5	i	-3	91*	-1	1	i
C=CCn1c(NS(=O)(=O)c2ccccc2)c(S(=O)(=O)c2ccc(C)cc2)c2nc3ccccc3nc21	-12	i	-2	83*	11	-0.17	i
COC(=O)c1cc(C)[nH]c2c(C)cc3nc4ccccc4c3c12	-8	nt	-5	-17	10	0.049	nt
O=C(Nc1nc2ccccc2s1)c1cc(-c2ccco2)nc2ccccc12	-16	i	2	2	1	-0.064	nt
CCCCNS(=O)(=O)c1ccc2nc(-c3cccs3)cc(C(=O)NCC(OC)OC)c2c1	-8	i	-3	4	nt	-0.02	nt
Cc1ccc(N=C2NC(=O)C(CC(=O)NCc3ccccc3)S2)cc1C (configuration not stated)	5	i	1	3	1	0.12	nt
Cc1cc(NC(=O)c2cccs2)n(-c2nc3ccccc3[nH]2)n1	nt	i	2	85*	-1	-0.61	i
SMILES	MDM2 E3 inh	Autophagy HCS	TNF necrop inh	Hck-Nef inh	L929 necroptosis	Dynein transport	Hck-Nef confirm
COc1cc(NC(=S)Nc2ccccn2)cc(OC)c1OC	-15	i	4	81*	2	1.1	+
COc1ccc(/C=C/C(=O)NCC2COc3ccccc3O2)cc1OC (configuration not stated)	6	i	2	15	35	1.2	nt
COC(OC)c1ccnc(-c2ccc(OC(=O)c3ccccc3)cc2)n1	0	i	0	58*	2	-0.048	i
Cc1cccc(Cc2nnc(CCC(=O)N(C)Cc3ccncc3C)o2)c1	-3	i	1	84*	0	0.39	i
CCCOC(=O)c1cc(-c2ccc(C=O)o2)ccc1Cl	2	i	1	2	1	0.88	nt
Cc1ccc(-n2c(O)c(C=Nc3ccccc3-c3n[nH]c(=S)[nH]c3=O)c3ccccc3c2=O)cc1C	-18	i	-1	84*	17	0.42	+
Cc1ccc(S(=O)(=O)NCc2ccc(C(=O)N3CCN(c4ccccn4)CC3)cc2)cc1	-10	i	-1	-1	5	0.16	nt
Cc1ccc(NC(=O)COC(=O)CNC(=O)c2ccc(Br)cc2)c(C)c1	-1	i	0	2	0	-0.22	nt
Cc1ccc2[nH]c(=O)cc(C(=O)OC(C)C)c2c1	8	i	1	18	5	0.16	nt
Cc1cc(C)n(-c2cccc(Cl)c2)c(=O)c1C#N	3	+	-1	0	0	4.7	nt
COc1ccc(-c2noc(CCCC(=O)NCc3ccco3)n2)cc1OC	-6	i	3	0	3	-1	nt
Cc1cc(/C=N/Nc2ccc([N+](=O)[O-])cn2)c(C)n1-c1ccc(C(=O)O)cc1	8	i	2	79*	69	-0.46	i
N=c1c(C(=O)NCc2ccco2)cc2c(=O)n3ccccc3nc2n1CC1CCCO1 (configuration not stated)	nt	i	-4	47	-1	-1.1	nt
COc1cc(/C=C(\C#N)C(=O)NC2CCCCC2)ccc1OCc1ccc(C(=O)O)cc1	-2	i	1	52*	2	0.52	i
CCCN1CCC(=NNC(=O)CSc2cc(C)c(Br)cc2C)CC1	-6	i	2	2	1	-0.26	nt
O=C(NCC1CCCO1)C(c1ccc(F)cc1)N(C(=O)Cn1nnc(-c2ccc(F)cc2)n1)c1cccc(O)c1 (configuration not stated)	-7	i	-1	11	0	-0.95	nt
COc1ccc(C(=O)/C=C/Nc2ccc([N+](=O)[O-])cc2C)cc1OC	-28	i	-3	-1	0	-0.18	nt
